This is a sample that favours compounds with a hit; in the whole collection about 2.2% have one here.
MT1-MMP act inh = MT1-MMP (human) activation inhibition; P50281; HT1080 RFP-PRO-GFP cells, GFP/RFP ratio fluorescence, overnight; percent of plate control window, DMSO zero; GFP/RFP ratio change, % at 20 µM; actives 0.061% (n = 360,000); AID 651647;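 active means GFP/RFP ratio change of at least 30% with cell ATP level not reduced by more than half and red fluorescence within 50% of control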
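system = RFP-PRO-GFP reporter HT1080 cells | dosing = 20 µM single dose, 1% DMSO | timing = overnight cell settling, then overnight compound exposure, 37 °C, 5% CO2 | read-out basis = GFP/RFP fluorescence ratio | controls = DMSO and RFP-L50D-GFP cell wells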
Tn6 DDE FP = DD(E)-Tn6 binding inhibition, primary FP screen; actives 0.21% (n = 370,000); Fibrin DD(E) TRITC-Tn6 fluorescence polarization displacement; P02675; AID 720509; inhibition, % at 8.3 µM;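 active means inhibition above a per-campaign cutoff: mean of compounds within control limits plus 3 SD, cut at about 15% in these data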
SKN-1 inh = blocks SKN-1 activity in C. elegans; C. elegans VP596 Pgst-4::GFP/RFP ratio, acrylamide-induced, 24 h; inhibition, % at 21.8 µM; actives 0.49% (n = 360,000); AID 624304;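 active means interference check ratio from 0.5 to 1.5 plus GFP to RFP signal ratio inhibition reaching or exceeding a fixed threshold, cut at about 30% in these data, passing the limit was not always enough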
Neddylation inh = blocks human cullin neddylation | calls only at 25 µM | actives 0.58% (n = 360,000) | TR-FRET cullin neddylation, biochemical; in the data active means inhibition above about 36%
Target sequence (P61081 whole entry, looked up): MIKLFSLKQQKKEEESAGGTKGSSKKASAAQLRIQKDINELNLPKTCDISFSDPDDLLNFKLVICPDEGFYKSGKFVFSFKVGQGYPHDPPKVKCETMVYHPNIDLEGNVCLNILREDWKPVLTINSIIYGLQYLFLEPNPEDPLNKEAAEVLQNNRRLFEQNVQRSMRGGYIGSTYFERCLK
Target sequence (Q13564 whole entry, looked up): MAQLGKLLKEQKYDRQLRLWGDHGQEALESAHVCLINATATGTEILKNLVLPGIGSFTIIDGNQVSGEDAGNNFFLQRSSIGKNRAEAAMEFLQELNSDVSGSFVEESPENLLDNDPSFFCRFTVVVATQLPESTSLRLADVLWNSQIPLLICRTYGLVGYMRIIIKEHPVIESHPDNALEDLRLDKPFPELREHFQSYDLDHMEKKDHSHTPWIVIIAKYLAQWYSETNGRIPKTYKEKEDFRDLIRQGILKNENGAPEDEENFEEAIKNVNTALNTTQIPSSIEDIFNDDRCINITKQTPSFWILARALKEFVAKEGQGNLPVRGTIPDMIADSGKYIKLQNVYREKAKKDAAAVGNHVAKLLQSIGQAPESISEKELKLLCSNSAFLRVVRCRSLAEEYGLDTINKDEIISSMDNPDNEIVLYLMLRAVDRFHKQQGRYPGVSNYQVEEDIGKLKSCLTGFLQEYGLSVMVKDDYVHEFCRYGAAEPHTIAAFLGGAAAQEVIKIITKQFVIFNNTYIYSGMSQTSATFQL
proKLK7 act = activators of human kallikrein-7 zymogen; actives 0.9% (n = 370,000); P49862; purified proKLK7, EDANS-DABCYL substrate fluorescence; 100% is mature enzyme control, 0% vehicle; activation, % at 7 µM; AID 652039;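 active means activation above the mean of all tested compounds plus 3 SD, computed per campaign excluding outliers beyond control limits, cut at about 13% in these data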
Tn7 DDE FP = inhibitors of Tn7 peptide binding to human fibrin DD(E); FP displacement of FITC-Tn7 peptide from fibrin DD(E); 0% = median of compound wells per plate; inhibition, % at 8.3 µM; P02675; actives 0.13% (n = 370,000); AID 720508;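 active means inhibition above the mean of compounds falling within the control limits plus 3 SD of them, cut at about 14% in these data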
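Test system – human fibrin DD(E) · Times – 10 min preincubation, 3 h with tracer, room temperature · Detection – fluorescence polarization of the labelled Tn7 tracer · Measure – percent inhibition normalized to high-control wells · Benchmarks – high control wells with 10 µM unlabelled Aha-Tn7 peptide (full inhibition) · Repeats – singlicate testing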
Neddyl inh conf = cullin neddylation inhibition, confirmation. shares compounds with Neddylation inh. TR-FRET cullin neddylation biochemical assay. calls only at 25 µM. actives 13% (n = 1,800); in the data active means inhibition above about 40%;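 further: neddylation substrate is the cullin 1 ring ligase complex with SKP2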
proKLK7 act conf = confirmation of human kallikrein-7 zymogen activators | shares compounds with proKLK7 act | purified proKLK7, EDANS-DABCYL substrate fluorescence; scaled: vehicle 0, mature enzyme 100 | activation, % at 7 µM | actives 68% (n = 3,200) | AID 686949;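 active means activation, as change over the incubation, above the mean of all tested compounds plus 3 SD, cut at about 13% in these data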
EDANS-DABCYL int = counter-screen for kallikrein-7 activators: EDANS-DABCYL optical interference; shares compounds with proKLK7 act; EDANS-DABCYL substrate fluorescence interference, no enzyme, 4 h; solvent 0%, active enzyme control 100%; activation, % at 7 µM; actives 80% (n = 3,200);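 active means activation above the all-compound mean plus 3 SD, ignoring values outside control-based bounds, cut at about 4.8% in these data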;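 further: value is the 4 h activation minus the activation read at time zero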
Each line names hits and unclear results; the compound was inactive in the other large screens (follow-up assays come after a bar, where shown).

COCCN(C(=O)/C=C/c1cccc([N+](=O)[O-])c1)c1c(N)n(Cc2ccccc2)c(=O)[nH]c1=O	none
CCOC(=O)c1cc2c(=O)n3cccc(C)c3nc2n(Cc2ccco2)c1=NC(=O)c1ccc(C)cc1	none (no result: Tn6 DDE FP, proKLK7 act, Tn7 DDE FP)
O=C(O)c1ccc(COc2ccccc2/C=C2\NC(=O)N(Cc3ccccc3F)C2=O)cc1	none
Cc1cc2c(c(N)n1)c(=O)oc1ccccc12	Neddylation inh active | Neddyl inh conf inactive
CNc1nc2c(Cl)cc(Cl)cc2s1	none
O=C(Cn1nnc(-c2cc(C(F)(F)F)cc(C(F)(F)F)c2)n1)NNC(=S)Nc1ccc(Cl)cc1	Neddylation inh active | Neddyl inh conf inactive
CCN(CC)CCNC(=O)c1cc2c(=O)n(CC)c3ccccc3c2s1	proKLK7 act 38.4 (not shown: Neddylation inh) | proKLK7 act conf inactive | EDANS-DABCYL int inactive
COCCSc1nc(N)c2c3c(sc2n1)CN(C)CC3	Neddylation inh active | Neddyl inh conf inactive
O=C(c1ccccc1)N1CCN(C(=O)c2ccc3c(c2)OCCO3)CC1	none
O=c1[nH]c2ccccc2nc1-c1ccc(Cl)cc1	none
COc1ccc(-c2cn3cccnc3n2)cc1NS(=O)(=O)c1ccccc1	Neddylation inh active, proKLK7 act 16.3 | Neddyl inh conf inactive | proKLK7 act conf inactive | EDANS-DABCYL int 5.2
COc1ccc(-c2ccc(C(=O)NCc3ccc(C(F)(F)F)cc3)c3occc23)c(C)c1	Neddylation inh active | Neddyl inh conf inactive
CCC(C)NC(=O)CN1c2cccc3cccc(c23)S1(=O)=O (stereo unspecified)	Neddylation inh active, proKLK7 act 14.2 | Neddyl inh conf inactive | proKLK7 act conf inactive | EDANS-DABCYL int 9.6
CCOC(=O)N1CCN(C(=O)Nc2ccc3nccnc3c2)CC1	none
Cc1ccc(C2=CC(c3ccc(C)cc3)n3ncnc3N2)cc1 (stereo unspecified)	proKLK7 act 32 (not shown: Neddylation inh) | proKLK7 act conf inactive | EDANS-DABCYL int inactive
CCCCC(=O)Nc1cccc(-c2nn3c(C)nnc3s2)c1	none
C=CCOc1c2ccc(C(=O)NCc3ccccc3OC)cc2nn1C	proKLK7 act 14 (not shown: Neddylation inh) | proKLK7 act conf inactive | EDANS-DABCYL int 15
CN(C)CCNc1nc(-c2ccccc2CO)c2sccc2n1	none
Cc1cc(=O)oc2cc(NC(=O)c3ccccc3C(=O)O)ccc12	proKLK7 act 54 (not shown: Neddylation inh) | proKLK7 act conf 14 | EDANS-DABCYL int 16
Cc1c(C)c2cc(Cl)c(OCC(=O)Nc3ccccn3)cc2oc1=O	none
CC(C)(C)OC(=O)N1CC=C2C(C#N)=C(N)C(C#N)(C#N)[C@H](c3cccnc3)[C@H]2C1	proKLK7 act 19 | proKLK7 act conf 37 | EDANS-DABCYL int 34
CN(C)CCSc1nc(N)c2c3c(sc2n1)CN(C)CC3	Neddylation inh active | Neddyl inh conf inactive
O=C(c1cc(-c2ccco2)nc2ccccc12)N1CCCC(C(F)(F)F)C1 (stereo unspecified)	Neddylation inh active, proKLK7 act 48 | proKLK7 act conf 66 | EDANS-DABCYL int 67
O=C(Nc1ccccc1)Nc1nnc(/C=C/c2ccccc2Cl)s1	Neddylation inh active | Neddyl inh conf inactive
OC1CCN(c2c3c(nc4cc(-c5ccc(Cl)cc5)nn24)CCC3)CC1	Neddylation inh active | Neddyl inh conf inactive
Nc1nc(-c2ccc(Br)cc2)cs1	none
CCN(CC(=O)NCc1cccs1)C(=O)/C=C/c1cc(OC)c(OC)c(OC)c1	Neddylation inh active | Neddyl inh conf active
O=[N+]([O-])c1ccc(Cl)c(/C=N/N2CCN(Cc3ccc(Cl)cc3)CC2)c1	none
Cc1ccc(NC(=O)C2=C(O)c3ccccc3N(C)S2(=O)=O)cc1	proKLK7 act 51 | proKLK7 act conf inactive | EDANS-DABCYL int 9.3
CN1CC=C2C(C#N)=C(N)C(C#N)(C#N)C(Cc3ccccc3)C2C1 (stereo unspecified)	proKLK7 act 24 | proKLK7 act conf inactive | EDANS-DABCYL int 9.3
CCCC(c1nnnn1C1CCCCC1)N1CCN(C(=O)c2ccco2)CC1 (stereo unspecified)	none
Cc1ccc(S(=O)(=O)N2CCN(C(=O)c3nn(C(C)C)c(=O)c4ccccc34)CC2)cc1C	none
Fc1ccc(CSc2nsc(SCc3ccc(F)cc3)n2)cc1	none
CCNC(=O)COC(=O)c1cc(-c2ccc(OC)cc2)nc2ccccc12	Neddylation inh active, proKLK7 act 174 | proKLK7 act conf 208 | EDANS-DABCYL int 260
CCOc1ccccc1NC(=O)COn1nnc2ccc(Cl)cc21	none
CCOC(=O)C1=C(CSc2nc(-c3ccncc3)ccc2C#N)OC(N)=C(C#N)C1c1cccnc1 (stereo unspecified)	proKLK7 act 51 | proKLK7 act conf 66 | EDANS-DABCYL int 72
COCCNc1cc(C)nc2c3c(C)cc(C)nc3nn12	proKLK7 act 81.2 (not shown: Neddylation inh) | proKLK7 act conf 70.5 | EDANS-DABCYL int 62.7
CCOc1ccc(/C(O)=C2/C(=O)C(=O)N(c3ccccn3)C2c2ccc(F)cc2)c(C)c1 (stereo unspecified)	proKLK7 act 14.3 | proKLK7 act conf 18.5 | EDANS-DABCYL int 19.6
NCCNC(=O)c1c(NC(=O)c2ccccc2)sc2c1CCCC2	Neddylation inh active, proKLK7 act 19.2 | Neddyl inh conf inactive | proKLK7 act conf inactive | EDANS-DABCYL int inactive
CC(CNC(=O)COC(=O)c1cccnc1Cl)c1ccccc1 (stereo unspecified)	none
Cc1cc(-n2c(C)cc(C(=O)COc3ccc4ccc(=O)oc4c3)c2C)no1	Neddylation inh active, proKLK7 act 58.5 | proKLK7 act conf 44.0 | EDANS-DABCYL int 53.7
C[C@H](O)[C@@H]1C(=O)N2CCc3c([nH]c4ccccc34)[C@@H]2C[C@@H]1N(C)C(=O)Nc1ccccc1	proKLK7 act 26 (not shown: Neddylation inh) | proKLK7 act conf inactive | EDANS-DABCYL int 6.5
COc1cc2c(cc1OC)C(C1C(=O)CC(C)(C)CC1=O)N(C(=O)CCl)CC2 (stereo unspecified)	Neddylation inh active, proKLK7 act 124 | Neddyl inh conf inactive | proKLK7 act conf inactive | EDANS-DABCYL int 15
Cc1ccc(NC(=O)CS(=O)CC(=O)Nc2ccc(N3CCOCC3)cc2)cc1Cl (stereo unspecified)	none
COC(=O)COc1ccc2oc(=O)cc(-c3cc4cccc(OC)c4o3)c2c1	Neddylation inh active | Neddyl inh conf inactive
c1ccc(CCc2cc3ccccc3[nH]2)cc1	none
COc1ccc(-c2cc(C(=O)Nc3ccc(C(N)=O)cc3)c3ccccc3n2)cc1OC	proKLK7 act 18 (not shown: Neddylation inh) | proKLK7 act conf inactive | EDANS-DABCYL int inactive
CN(C)S(=O)(=O)c1cccc(NC(=O)CCSc2ccc(Cl)cc2)c1	none
N#Cc1cn(Cc2ccccc2)c(=O)[nH]c1=O	none
Cc1cc(NC(=O)COC(=O)c2ccccc2NCCO)no1	proKLK7 act 34 (not shown: Neddylation inh) | proKLK7 act conf 27 | EDANS-DABCYL int 24
O=C(NCCc1ccc(Cl)cc1Cl)C1=CC=CN2CCS(=O)(=O)N=C12	Neddylation inh active | Neddyl inh conf active
CCc1cc2c(=O)c(-c3nc4ccccc4n3C)c(C)oc2cc1OC(C)=O	Neddylation inh active, proKLK7 act 38 | Neddyl inh conf inactive | proKLK7 act conf 69 | EDANS-DABCYL int 66

Screening results deposited in PubChem by several laboratories.
